Test results published in ChEMBL document CHEMBL1131624, “Inhibitors of acyl-CoA:cholesterol O-acyltransferase. 2. Identification and structure-activity relationships of a novel series of N-alkyl-N-(heteroaryl-substituted benzyl)-N'-arylureas” (J Med Chem, 1998).
Calls of active or inactive are those of the source. No cut-off for these calls is given here.

Assays:
O-acyltransferase = O-acyltransferase (Oryctolagus cuniculus, UniProt G1SFD9); test: In vitro inhibitory activity against Acyl coenzyme A:cholesterol acyltransferase (ACAT) in rabbit intestinal microsomes; parameters: species or system Intestine
O-acyltransferase, sequence (G1SFD9 1-524): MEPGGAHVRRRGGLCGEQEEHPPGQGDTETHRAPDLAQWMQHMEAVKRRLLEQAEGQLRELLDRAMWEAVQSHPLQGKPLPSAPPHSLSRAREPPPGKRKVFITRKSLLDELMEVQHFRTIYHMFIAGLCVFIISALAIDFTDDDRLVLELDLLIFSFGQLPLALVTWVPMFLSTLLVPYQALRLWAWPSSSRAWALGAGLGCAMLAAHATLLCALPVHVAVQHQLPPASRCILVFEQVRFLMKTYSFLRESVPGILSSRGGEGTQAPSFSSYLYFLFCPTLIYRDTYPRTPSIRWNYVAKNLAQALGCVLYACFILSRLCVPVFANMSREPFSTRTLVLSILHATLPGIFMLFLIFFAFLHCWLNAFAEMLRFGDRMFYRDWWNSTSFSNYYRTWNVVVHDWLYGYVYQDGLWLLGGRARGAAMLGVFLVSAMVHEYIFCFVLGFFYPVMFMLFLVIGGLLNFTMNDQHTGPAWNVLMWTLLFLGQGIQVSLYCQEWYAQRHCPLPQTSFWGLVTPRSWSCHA
Method in brief: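 Enzyme source was mucosal microsomes from small intestine of cholesterol-fed rabbits, incubated with [1-¹⁴C]oleoyl-CoA (Heider method, minor modifications).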

[1] = target: T1, Sterol O-acyltransferase, Soat (Rattus norvegicus) (UniProt Q7TQM4+O70536); test: Effective dose to reduce plasma total cholesterol level by 50% of the control value in cholesterol fed rats; format: functional
Method in brief: (§1)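 Cholesterol-fed rats given compound orally as a dietary admixture in a cholesterol-enriched diet. Plasma total cholesterol compared with control and reported as percent reduction at the dose, or as ED50, the dose reducing plasma total cholesterol by 50% of the control value.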

Rattus norvegicus [2] = test: Compound was evaluated for percent reduction in total cholesterol level at >1 mg/kg; Inactive; format: functional, organism-based; method in brief: as §1
[3] = target: T1, Sterol O-acyltransferase, Soat (Rattus norvegicus); test: Percentage reduction in total cholesterol level at >1 mg/kg; format: functional, organism-based; method in brief: as §1
[4] = target: T1, Sterol O-acyltransferase, Soat (Rattus norvegicus); test: Percentage reduction in total cholesterol level at <1 mg/kg; format: functional, organism-based; method in brief: as §1
Rattus norvegicus [5] = test: Compound was evaluated for percent reduction in total cholesterol level at <0.32 mg/kg; format: functional; method in brief: as §1
Rattus norvegicus [6] = test: Compound was evaluated for percent reduction in total cholesterol level at >0.1 mg/kg; format: functional; method in brief: as §1
Rattus norvegicus [7] = species on record: Rattus norvegicus; test: Effective dose to reduce plasma total cholesterol level by 50% of the control value in cholesterol fed rats; Inactive; format: functional, organism-based; method in brief: as §1
Mus musculus = species on record: Mus musculus; test: Compound tested for inhibitory activity of foam cell formation in mouse peritoneal macrophages; format: functional
Method in brief: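 Mouse peritoneal macrophages from nonstimulated mice, lavaged with PBS, plated 2 × 10⁶ cells/mL, adhered 2 h, then 18 h in 10% FBS-DMEM. Incubated 4 h at 37 °C with 0.2 mmol/L [1-¹⁴C]oleate–BSA, 30 µg/mL acetylated human LDL and compound (0.1% DMSO). Lipids extracted, TLC-separated, and cholesteryl [¹⁴C]oleate counted. Cell protein also measured. IC50 in nM.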

IC50 (O-acyltransferase) | ED50 [1] | SMILES | also measured
23 nM | > 1 mg/kg | O=C(Nc1c(F)cc(F)cc1F)N(Cc1ccc(-c2ccsc2)cc1)C1CCCCCC1 | Reduction (Rattus norvegicus [2]): inactive
47 nM | 0.31 mg/kg | Cc1cc(C)c(NC(=O)N(Cc2ccc(-c3cnn(C)c3)cc2)C2CCCCCC2)c(C)c1 | –
47 nM | > 1 mg/kg | Cc1cc(C)c(NC(=O)N(Cc2ccc(-n3ccnc3)cc2)C2CCCCCC2)c(C)c1 | Reduction [3]: 26%
36 nM | < 1 mg/kg | Cc1cc(C)c(NC(=O)N(Cc2cc(-c3ccccc3)cs2)C2CCCCCC2)c(C)c1 | Reduction [4]: 69%
12 nM | < 0.32 mg/kg | CN(C)c1ccc(CN(Cc2cccc(-c3cc[nH]n3)c2)C(=O)Nc2c(F)cc(F)cc2F)cc1 | Reduction (Rattus norvegicus [5]): 68%
– | > 0.1 mg/kg | CSc1cc(C)nc(SC)c1NC(=O)N(Cc1cccc(-c2cnn(C)c2)c1)C1CCCCCC1 | Reduction (Rattus norvegicus [6]): 44%
73 nM | < 1 mg/kg | CSc1cc(C)nc(SC)c1NC(=O)N(Cc1ccccc1)Cc1cccc(-c2ccn(C)n2)c1 | Reduction [4]: 77%
44 nM | < 1 mg/kg | Cc1cc(C)c(NC(=O)N(Cc2ccc(-c3ccccc3)o2)C2CCCCCC2)c(C)c1 | Reduction [4]: 68%
130 nM | > 1 mg/kg | Cc1cc(C)c(NC(=O)N(Cc2ccc(-n3nccn3)cc2)C2CCCCCC2)c(C)c1 | Reduction [3]: 11%
– | > 0.1 mg/kg | CSc1cc(C)nc(SC)c1NC(=O)N(Cc1ccccc1)Cc1cccc(-c2cnn(C)c2)c1 | Reduction (Rattus norvegicus [6]): 43%
– | > 1 mg/kg | Cc1cc(C)c(NC(=O)N(Cc2cccc(-c3nnnn3C)c2)C2CCCCCC2)c(C)c1 | Reduction [3]: 26%
– | > 0.1 mg/kg | CSc1cc(C)nc(SC)c1NC(=O)N(CCc1ccccc1)Cc1cccc(-c2cc[nH]n2)c1 | ED50 (Rattus norvegicus [7]): inactive
> 1000 nM | – | Cc1cc(C)c(NC(=O)N(Cc2cccc(-c3nn[nH]n3)c2)C2CCCCCC2)c(C)c1 | –
18 nM | > 1 mg/kg | O=C(Nc1c(F)cc(F)cc1F)N(Cc1ccc(-c2cccs2)cc1)C1CCCCCC1 | Reduction [3]: 33%
52 nM | > 1 mg/kg | Cc1cc(C)c(NC(=O)N(Cc2ccc(-c3cc[nH]n3)cc2)C2CCCCCC2)c(C)c1 | Reduction [3]: 17%
200 nM | < 0.1 mg/kg | COc1ccc(CN(Cc2cccc(-c3cc[nH]n3)c2)C(=O)Nc2c(SC)cc(C)nc2SC)cc1 | –
– | < 0.32 mg/kg | O=C(Nc1c(F)cc(F)cc1F)N(Cc1ccc(F)cc1)Cc1cccc(-c2cc[nH]n2)c1 | Reduction (Rattus norvegicus [5]): 64%
35 nM | > 1 mg/kg | Cc1cc(C)c(NC(=O)N(Cc2cccc(-c3ccnn3C)c2)C2CCCCCC2)c(C)c1 | Reduction [3]: 34%
20 nM | 0.17 mg/kg | Cc1cc(C)c(NC(=O)N(Cc2cccc(-n3cccc3)c2)C2CCCCCC2)c(C)c1 | –
26 nM | > 1 mg/kg | Cc1cc(C)c(NC(=O)N(Cc2ccc(-n3cncn3)cc2)C2CCCCCC2)c(C)c1 | Reduction [3]: 19%
120 nM | > 1 mg/kg | Cc1cc(C)c(NC(=O)N(Cc2ccc(-c3n[nH]c(C)n3)cc2)C2CCCCCC2)c(C)c1 | Reduction [3]: 17%

IC50 (O-acyltransferase) | ED50 [1] | SMILES | also measured
520 nM | – | Cc1cc(C)c(NC(=O)N(Cc2cc(-c3ccccc3)[nH]n2)C2CCCCCC2)c(C)c1 | –
42 nM | < 1 mg/kg | Cc1cc(C)c(NC(=O)N(Cc2cccc(-c3ccn(C)n3)c2)C2CCCCCC2)c(C)c1 | Reduction [4]: 78%
– | 5 mg/kg | CCCCCCCN(Cc1ccc(CC(C)(C)C)cc1)C(=O)Nc1ccc(F)cc1F | –
270 nM | > 1 mg/kg | Cc1cc(C)c(NC(=O)N(Cc2ccc(-c3cn[nH]c3)cc2)C2CCCCCC2)c(C)c1 | Reduction [3]: 8%
22 nM | < 1 mg/kg | Cc1cc(C)c(NC(=O)N(Cc2cccc(-c3cc[nH]n3)c2)C2CCCC2)c(C)c1 | Reduction [4]: 76%
57 nM | > 1 mg/kg | Cc1cc(C)c(NC(=O)N(Cc2ccc(N3CCN(C)CC3)cc2)C2CCCCCC2)c(C)c1 | Reduction [3]: 23%
– | > 0.1 mg/kg | CSc1cc(C)nc(SC)c1NC(=O)N(Cc1ccccc1)Cc1ccc(-c2cnn(C)c2)cc1 | Reduction (Rattus norvegicus [6]): 29%
24 nM | < 1 mg/kg | Cc1cc(C)c(NC(=O)N(Cc2ccc(-c3ccnn3C)cc2)C2CCCCCC2)c(C)c1 | Reduction [4]: 64%
260 nM | – | Cc1cc(C)c(NC(=O)N(Cc2ccc(-c3ccccc3)nc2)C2CCCCCC2)c(C)c1 | –
72 nM | < 0.1 mg/kg | CSc1cc(C)nc(SC)c1NC(=O)N(Cc1ccc(N(C)C)cc1)Cc1cccc(-c2cc[nH]n2)c1 | –
65 nM | 0.097 mg/kg | Cc1cc(C)c(NC(=O)N(Cc2cccc(-c3cc[nH]n3)c2)C2CCCCCC2)c(C)c1 | IC50 (Mus musculus): 460 nM
130 nM | 0.58 mg/kg | Cc1cc(C)c(NC(=O)N(Cc2ccc(-c3cccnc3)cc2)C2CCCCCC2)c(C)c1 | –
33 nM | > 1 mg/kg | Cc1cc(C)c(NC(=O)N(Cc2ccc(-c3ccccn3)cc2)C2CCCCCC2)c(C)c1 | Reduction [3]: 46%
– | > 0.1 mg/kg | COc1ccccc1CN(Cc1cccc(-c2cc[nH]n2)c1)C(=O)Nc1c(SC)cc(C)nc1SC | ED50 (Rattus norvegicus [7]): inactive
100 nM | < 1 mg/kg | Cc1cc(C)c(NC(=O)N(Cc2cccc(-c3nnn(C)n3)c2)C2CCCCCC2)c(C)c1 | Reduction [4]: 84%
250 nM | < 0.1 mg/kg | CSc1cc(C)nc(SC)c1NC(=O)N(Cc1ccc(F)cc1)Cc1cccc(-c2cc[nH]n2)c1 | –
99 nM | 0.046 mg/kg | CSc1cc(C)nc(SC)c1NC(=O)N(Cc1ccccc1)Cc1cccc(-c2cc[nH]n2)c1 | –
44 nM | < 1 mg/kg | Cc1cc(C)c(NC(=O)N(Cc2cccc(-c3cnn(C)c3)c2)C2CCCCCC2)c(C)c1 | Reduction [4]: 74%
200 nM | > 1 mg/kg | Cc1cc(C)c(NC(=O)N(Cc2ccc(-c3cnco3)cc2)C2CCCCCC2)c(C)c1 | Reduction [3]: 13%
21 nM | > 1 mg/kg | Cc1cc(C)c(NC(=O)N(Cc2ccccc2)Cc2cccc(-c3cc[nH]n3)c2)c(C)c1 | Reduction [3]: 36%
100 nM | < 0.32 mg/kg | CSc1cc(C)nc(SC)c1NC(=O)N(Cc1ccc(-c2cc[nH]n2)cc1)C1CCCCCC1 | Reduction (Rattus norvegicus [5]): 77%

IC50 (O-acyltransferase) | ED50 [1] | SMILES | also measured
70 nM | > 1 mg/kg | Cc1cc(C)c(NC(=O)N(Cc2ccc(-n3cccn3)cc2)C2CCCCCC2)c(C)c1 | Reduction (Rattus norvegicus [2]): inactive
30 nM | 0.034 mg/kg | CSc1cc(C)nc(SC)c1NC(=O)N(Cc1ccc(Oc2ccc(F)cc2)cc1)C1CCCCCC1 | –
19 nM | 0.51 mg/kg | Cc1cc(C)c(NC(=O)N(Cc2ccc(-c3ccsc3)cc2)C2CCCCCC2)c(C)c1 | –
46 nM | < 1 mg/kg | Cc1cc(C)c(NC(=O)N(Cc2ccc(-c3ccccc3)s2)C2CCCCCC2)c(C)c1 | Reduction [4]: 60%
22 nM | 0.28 mg/kg | Cc1cc(C)c(NC(=O)N(Cc2ccc(-c3cccs3)cc2)C2CCCCCC2)c(C)c1 | –
14 nM | 0.096 mg/kg | O=C(Nc1c(F)cc(F)cc1F)N(Cc1ccccc1)Cc1cccc(-c2cc[nH]n2)c1 | –
39 nM | 0.12 mg/kg | Cc1cc(C)c(NC(=O)N(Cc2cccc(-c3cc[nH]n3)c2)C2CCCCC2)c(C)c1 | –
– | > 0.1 mg/kg | COc1cccc(CN(Cc2cccc(-c3cc[nH]n3)c2)C(=O)Nc2c(SC)cc(C)nc2SC)c1 | Reduction (Rattus norvegicus [6]): 13%
28 nM | < 1 mg/kg | Cc1cc(C)c(NC(=O)N(Cc2ccc(-n3cccc3)cc2)C2CCCCCC2)c(C)c1 | Reduction [4]: 51%
42 nM | > 1 mg/kg | Cc1cc(C)c(NC(=O)N(Cc2ccc(-n3ccnn3)cc2)C2CCCCCC2)c(C)c1 | Reduction [3]: 19%
27 nM | < 0.32 mg/kg | CSc1cc(C)nc(SC)c1NC(=O)N(Cc1ccccc1)Cc1ccc(-c2ccnn2C)cc1 | Reduction (Rattus norvegicus [5]): 86%
180 nM | – | Cc1cc(C)c(NC(=O)N(Cc2cccc(-c3csc(C)n3)c2)C2CCCCCC2)c(C)c1 | –
55 nM | < 0.32 mg/kg | CSc1cc(C)nc(SC)c1NC(=O)N(Cc1ccccc1)Cc1ccc(-c2cc[nH]n2)cc1 | Reduction (Rattus norvegicus [5]): 58%
61 nM | > 1 mg/kg | Cc1cc(C)c(NC(=O)N(Cc2cc(-c3ccccc3)on2)C2CCCCCC2)c(C)c1 | Reduction [3]: 28%
28 nM | < 1 mg/kg | CSc1cc(C)nc(SC)c1NC(=O)N(Cc1ccccc1)Cc1cccc(-c2ccnn2C)c1 | Reduction [4]: 88%
38 nM | 0.19 mg/kg | Cc1cc(C)c(NC(=O)N(Cc2cccc(-c3cn[nH]c3)c2)C2CCCCCC2)c(C)c1 | –
– | > 0.1 mg/kg | CSc1cc(C)nc(SC)c1NC(=O)N(Cc1ccc(-c2cnn(C)c2)cc1)C1CCCCCC1 | ED50 (Rattus norvegicus [7]): inactive
27 nM | > 1 mg/kg | O=C(Nc1c(F)cc(F)cc1F)N(Cc1ccc(-n2cccc2)cc1)C1CCCCCC1 | Reduction [3]: 21%
– | < 1 mg/kg | Cc1cc(C)c(NC(=O)N(Cc2cccc(-c3c[nH]cn3)c2)C2CCCCCC2)c(C)c1 | Reduction [4]: 84%
25 nM | > 1 mg/kg | O=C(Nc1c(F)cc(F)cc1F)N(Cc1ccc(-c2ccccn2)cc1)C1CCCCCC1 | Reduction [3]: 30%

SMILES | IC50 (O-acyltransferase) | ED50 [1] | also measured
CC(C)c1cccc(C(C)C)c1OC(=O)NS(=O)(=O)Oc1c(C(C)C)cccc1C(C)C | 4000 nM | 0.61 mg/kg | IC50 (Mus musculus): 55000 nM
